Test results published in article PMC2587418 (Journal of medicinal chemistry, 2008).
Where two headings read alike, the source gives them in different places.

What was measured:
[1] = assay type: in vivo, rat; settings: pretreated with 3 (10 mg/kg i.v.)
In short: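 Adult male Sprague-Dawley rats (225–250 g) were pretreated by tail vein with a selective CB1 inverse agonist (10 mg/kg, i.v.) or its vehicle. After 15 min they received the test compound (30 μg/kg, i.v.) and were killed by cervical dislocation at 0.25, 0.5, 1, 2, 4 or 8 h, three rats per time point. Frontal cortex was weighed, homogenised in four volumes MeCN with 0.1% HCO2H, and quantified by LC-MS.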

[2] = target: human CB1 receptors (Homo sapiens, UniProt P21554); test: CB1 GTPγ35S potency assay; assay type: biochemical; settings: ratio of CB2 Kb to CB1 Kb; fold
[3] = monkey; within 10-20 min after injection; cited from earlier work

Sequence of human CB1 receptors (P21554 whole entry): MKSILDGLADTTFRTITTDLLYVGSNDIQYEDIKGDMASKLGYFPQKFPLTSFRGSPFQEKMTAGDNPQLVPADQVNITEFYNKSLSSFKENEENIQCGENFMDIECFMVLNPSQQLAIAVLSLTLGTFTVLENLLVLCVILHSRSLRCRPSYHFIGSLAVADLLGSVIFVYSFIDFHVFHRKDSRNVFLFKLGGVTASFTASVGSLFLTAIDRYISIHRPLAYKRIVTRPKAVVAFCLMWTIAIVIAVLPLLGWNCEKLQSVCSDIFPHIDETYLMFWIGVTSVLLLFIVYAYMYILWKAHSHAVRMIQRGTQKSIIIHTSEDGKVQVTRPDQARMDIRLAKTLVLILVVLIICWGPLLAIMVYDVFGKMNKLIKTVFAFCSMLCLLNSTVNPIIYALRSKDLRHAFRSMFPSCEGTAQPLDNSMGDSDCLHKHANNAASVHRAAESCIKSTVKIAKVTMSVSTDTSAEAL

| Structure (SMILES) | Ligand quantifiability in frontal cerebral cortex ([1]; at 4 h after injection) | CB1 versus CB2 selectivity [2] | Ligand quantifiability in frontal cerebral cortex ([1]; at 2 h after injection) | Brain standardized uptake value [3] |
| --- | --- | --- | --- | --- |
| COc1cccc([C@H]2C[C@@H](N[C@H](C)c3ccccc3)C(=O)N2c2ccc(C(F)(F)F)cc2)c1 [Ligand 8, (3R,5R)-5-(3-Methoxy-phenyl)-3-((R)-1-phenyl-ethylamino)-1-(4-trifluoromethyl-phenyl)-pyrrolidin-2-one] | not quantifiable | – | – | – |
| COc1cccc([C@H]2C[C@@H](N[C@H](C)c3ccc(F)cc3)C(=O)N2c2ccc(C(F)(F)F)cc2)c1 [Ligand 16, (3R,5R)-3-[(R)-1-(4-Fluoro-phenyl)-ethylamino]-5-(3-methoxy-phenyl)-1-(4-trifluoromethyl-phenyl)-pyrrolidin-2-one] | – | 2,160 | – | – |
| C[C@@H](N[C@@H]1C[C@H](c2cccc(OCF)c2)N(c2ccc(C(F)(F)F)cc2)C1=O)c1ccccc1 [Ligand 20, (3R,5R)-5-(3-Fluoromethoxy-phenyl)-3-((R)-1-phenyl-ethylamino)-1-(4-trifluoromethyl-phenyl)-pyrrolidin-2-one] | not quantifiable | 3,580 | – | – |
| C[C@@H](N[C@@H]1C[C@H](c2cccc(OCCF)c2)N(c2ccc(C(F)(F)F)cc2)C1=O)c1ccccc1 [Ligand 22, (3R,5R)-5-[3-(2-Fluoro-ethoxy)-phenyl]-3-((R)-1-phenyl-ethylamino)-1-(4-trifluoromethyl-phenyl)-pyrrolidin-2-one] | – | >19,500 | could not be quantified | – |
| C[C@@H](N[C@@H]1C[C@H](c2cccc(O[11CH3])c2)N(c2ccc(C(F)(F)F)cc2)C1=O)c1ccccc1 [[^11C]8, [methyl-^11C](3R,5R)-5-(3-methoxy-phenyl)-3-((R)-1-phenyl-ethylamino)-1-(4-trifluoromethyl-phenyl)-pyrrolidin-2-one] | – | – | – | ~600 % SUV |
